Experimental data from PubChem BioAssay.
Results filed as inconclusive are left out.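 The calls were made as follows, unless noted: active = growth inhibition above 25% in both replicates, a cutoff set 3 SD above the mean; inconclusive = above 25% in only one replicate; inactive = the rest.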

How the values were obtained:
[1] = S. cerevisiae growth inhibition in permissive medium (OD615), pilot counter-assay for S. cerevisiae lifespan shortening project, permissive growth control (AID 705); settings: OD615, 24 h, at 10 µM, stronger effect = higher value
Procedure, shortened: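 System: S. cerevisiae with engineered DeaD lifespan system / Measured by: absorbance (optical density) at 615 nm / Read-out: reduction in yeast growth (OD615) / Times: 4 h cell pre-growth, 24 h exposure at 30 °C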

[2] = S. cerevisiae growth inhibition in restrictive medium, OD615, pilot screen, restrictive growth control, yeast lifespan reduction project (AID 706;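 active = growth inhibition above a set limit, 3 SD over mean compound inhibition, in both replicates, cut at about 43% in these data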;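 also: modified DeaD lifespan yeast strain shifted to restrictive glucose medium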); settings: OD615, 48 h, at 10 µM, stronger effect = higher value
Procedure, shortened: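 System: Engineered S. cerevisiae DeaD strain | Buffer or medium: Glucose-based CSMM-D restrictive medium | Schedule: 4 h pre-incubation, 48 h exposure at 30 °C | Technique: Optical density at 615 nm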

[3] = doxorubicin toxicity protection in MRP-1 cells – H69AR cells, CellTiter-Glo, duplicate, MRP-1 activator project, pilot screen (AID 807;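 active = viability increase at or above a cutoff of the median across tested compounds plus 3 SD, cut at about 8.5% in these data, passing the limit was not always enough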;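 also: compound pretreatment 18-22 h then 72 h combined with doxorubicin; 0% = doxorubicin alone and 100% = vehicle without doxorubicin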); settings: H69AR viability with doxorubicin, CellTiter-Glo luminescence; at 10 µM; stronger effect = higher value
[4] = viability of HCT116 without oncogenic beta-catenin – human colon tumor cells, pilot screen (AID 823;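 active = cell viability at or below a set limit in both duplicate runs, the limit being the all-compound median minus 4 SD, cut at about 23% in these data, passing the limit was not always enough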;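 also: 0% = wells killed by 20 µM Hyamine and 100% = untreated DMSO cell wells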); settings: HCT116 beta-catenin knockout viability, CellTiter-Glo, 60 h; at 10 µM; stronger effect = lower value
[5] = viability of PTEN-null HCT116 cells – cell-based, HCT116 clonal line, CellTiter-Glo, pilot screen (AID 824;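 active = viability at or below 27.92% in each of two runs, the all-compound median minus 4 SD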;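 also: 0% = 20 µM Hyamine control and 100% = vehicle cell control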); settings: HCT116 PTEN-deleted viability, 60 h, at 10 µM, stronger effect = lower value
[6] = RAM pathway blockade in budding yeast – dse1pr::URA3 reporter, 5-FOA selection, pilot screen (AID 869;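 active = inhibition over a set limit, the all-compound mean plus 3 SD, in both replicate runs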;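 also: 0% = DMSO wells with no growth and 100% = 10 µM 1-NA-PP1 with full growth; RAM network block rescues cells from 5-FOA so hits raise OD615 growth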); settings: S. cerevisiae dse1pr::URA3 5-FOA growth, OD615, 2 d; at 10 µM; stronger effect = higher value; strain carries analog-sensitive mutant Cbk1 kinase
[7] = RAM signaling pathway blockade in yeast – S. cerevisiae, Pdr1DBD-CYC8 efflux-inhibited sensitized strain, primary screen (AID 1298;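 active = RAM network inhibition above 8.4% in each of two replicates, 3 SD over the compound average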;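 also: 0% = DMSO untreated cells without growth and 100% = 10 µM 1-NA-PP1 full growth; higher means more yeast growth rescued from 5-FOA killing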); settings: S. cerevisiae cbk1-as DSE1-URA3 strain, 5-FOA growth OD615, 2 d; at 50 µM; stronger effect = higher value

CC(=O)c1ccc(Nc2cc(C)nc3nc(C)nn23)cc1
inactive: growth inhibition [1] -0.07% | growth inhibition [2] -9.04% | viability increase [3] -3.3% | viability [4] 103% | viability [5] 100% | inhibition [6] 0.72% | RAM network inhibition [7] -1.56%

Cc1ccc(S(=O)(=O)NCC(=O)N2CCC(C)CC2)cc1
inactive: growth inhibition [1] -17.5% | growth inhibition [2] -28.3% | viability increase [3] 0.72% | viability [4] 104% | viability [5] 107% | inhibition [6] 0.475% | RAM network inhibition [7] 4.08%

C=C(C)c1cccc(C(C)(C)NC(=O)N2CCN(c3ccccn3)CC2)c1
inactive: growth inhibition [1] -11.1% | growth inhibition [2] 0.485% | viability increase [3] -0.48% | viability [4] 75.8% | viability [5] 89.6% | inhibition [6] 1.06% | RAM network inhibition [7] 1.43%

CCC1Oc2nc(SC)nnc2-c2ccccc2N1C(=O)c1ccccc1 (configuration not stated)
inactive: growth inhibition [1] -2.41% | growth inhibition [2] -2.26% | viability increase [3] -5.16% | viability [4] 70.6% | viability [5] 58.1% | inhibition [6] 1.03% | RAM network inhibition [7] 3.93%

COc1ccc(CC(=O)c2ccc(O)cc2O)cc1OC
inactive: growth inhibition [1] -6.46% | growth inhibition [2] -7.7% | viability increase [3] -3.53% | viability [4] 95.6% | viability [5] 89.2% | inhibition [6] 1.26% | RAM network inhibition [7] 2.27%

Cc1ccc(NC(=O)CSc2nnc(-c3ccncc3)n2N)cc1C
inactive: growth inhibition [1] -4.62% | growth inhibition [2] -3.02% | viability increase [3] -2.83% | viability [4] 97.8% | viability [5] 98.3% | inhibition [6] 1.71% | RAM network inhibition [7] 2.23%

CCC(=O)Nc1c2c(nn1-c1ccc(OC)cc1)CS(=O)C2 (configuration not stated)
inactive: growth inhibition [1] -6.53% | growth inhibition [2] 5.54% | viability increase [3] 0.56% | viability [4] 102% | viability [5] 94.1% | inhibition [6] 1.37% | RAM network inhibition [7] 2.55%

CN1CCN(C(=O)c2ccc3c(c2)N(Cc2ccc(Cl)cc2)C(=O)c2ccccc2S3=O)CC1 (configuration not stated)
inactive: growth inhibition [1] -0.89% | growth inhibition [2] -13.2% | viability increase [3] -4.61% | viability [4] 80.3% | viability [5] 83% | inhibition [6] 0.215% | RAM network inhibition [7] 1.3%

COCC(C)NC(=O)c1cc(-c2ccc(O)cc2)on1 (configuration not stated)
inactive: growth inhibition [1] -1.88% | growth inhibition [2] 4.68% | viability increase [3] -3.12% | viability [4] 105% | viability [5] 100% | inhibition [6] 2.48% | RAM network inhibition [7] 0.94%

Cc1ccccc1N1C(=O)C(Cl)=C(N2CCN(c3ccccc3)CC2)C1=O
inactive: growth inhibition [1] -5.42% | growth inhibition [2] -12.1% | viability increase [3] -2.29% | viability [4] 101% | viability [5] 109% | inhibition [6] 0.515% | RAM network inhibition [7] 1.87%

CCOC(=O)c1oc2cc(O)c(CC)cc2c(=O)c1-c1ccc2c(c1)OCCO2
inactive: growth inhibition [1] -22.8% | growth inhibition [2] -16.3% | viability increase [3] -2.23% | viability [4] 101% | viability [5] 91.7% | inhibition [6] 3% | RAM network inhibition [7] 5.4%

Cc1onc(-c2ccccc2)c1C(=O)Nc1ccccc1C#N
inactive: growth inhibition [1] -5.39% | growth inhibition [2] -4.02% | viability increase [3] -2.87% | viability [4] 97.3% | viability [5] 91.8% | inhibition [6] 1.89% | RAM network inhibition [7] 2.87%

Cc1cc(C)n(-c2ncc(-c3ccccc3)nn2)n1
inactive: growth inhibition [1] -2.83% | growth inhibition [2] 29.2% | viability increase [3] -0.89% | viability [4] 105% | viability [5] 105% | inhibition [6] 0.43% | RAM network inhibition [7] 2.61%

CCCc1nc2c(o1)CC(CC(C)SCC)CC2=O (configuration not stated)
inactive: growth inhibition [1] -7.34% | growth inhibition [2] -1.98% | viability increase [3] -0.4% | viability [4] 101% | viability [5] 98.8% | inhibition [6] 1.36% | RAM network inhibition [7] 5.75%

O=C(NCCCN1CCOCC1)c1cc(-c2ccc3c(c2)OCO3)nc2ccccc12
inactive: growth inhibition [1] -19.7% | growth inhibition [2] -7.51% | viability increase [3] -3.78% | viability [4] 92.8% | viability [5] 89.3% | inhibition [6] 1.26% | RAM network inhibition [7] 7.64%

O=C(NCCN1C(=O)C2C3C=CC(C3)C2C1=O)NCc1ccccc1 (configuration not stated)
inactive: growth inhibition [1] -14.8% | growth inhibition [2] 3.81% | viability increase [3] -0.69% | viability [4] 102% | viability [5] 99.8% | inhibition [6] 1.61% | RAM network inhibition [7] 1.83%

Nc1c(C(=O)NCc2ccccc2)nnn1Cc1ccc(F)cc1
inactive: growth inhibition [1] -1.67% | growth inhibition [2] -11.5% | viability increase [3] -0.8% | viability [4] 98.6% | viability [5] 92.1% | inhibition [6] 1.8% | RAM network inhibition [7] 3.21%

CC(C)n1c(C(O)c2ccccc2)nc2ccccc21 (configuration not stated)
inactive: growth inhibition [1] -5.87% | growth inhibition [2] -13.6% | viability increase [3] 0.37% | viability [4] 97.6% | viability [5] 88.1% | inhibition [6] 1.4% | RAM network inhibition [7] 4.24%

CCOCCCNC(=O)Cc1cc(=O)[nH]c(=O)[nH]1
inactive: growth inhibition [1] -20.6% | growth inhibition [2] -19.6% | viability increase [3] -0.42% | viability [4] 99.2% | viability [5] 94.1% | inhibition [6] 1.44% | RAM network inhibition [7] 4.84%

O=C(c1cc2ccccn2n1)N1CCN(c2ccccn2)CC1
inactive: growth inhibition [1] -2.62% | growth inhibition [2] 7.25% | viability increase [3] 2.16% | viability [4] 103% | viability [5] 106% | inhibition [6] 0.94% | RAM network inhibition [7] 4.4%

CC(C)C(NS(=O)(=O)c1ccc2c(c1)oc(=O)n2C)C(=O)N1CCN(C2CCCCC2)CC1 (configuration not stated)
inactive: growth inhibition [1] -2.87% | growth inhibition [2] -9.46% | viability increase [3] -3.02% | viability [4] 106% | viability [5] 95.6% | inhibition [6] 0.14% | RAM network inhibition [7] 6.54%

COc1ccc2c(c1)CCc1c(C(=O)NCc3ccc(F)cc3)noc1-2
inactive: growth inhibition [1] -8.49% | growth inhibition [2] -0.25% | viability increase [3] 1.03% | viability [4] 100% | viability [5] 103% | inhibition [6] 1.86% | RAM network inhibition [7] 4.87%

CCC(=O)N1c2ccccc2-c2nnc(SC)nc2OC1c1ccc(N(C)C)cc1 (configuration not stated)
inactive: growth inhibition [1] -3.95% | growth inhibition [2] 4.3% | viability increase [3] -6.55% | viability [4] 93.8% | viability [5] 91.5% | inhibition [6] 3.08% | RAM network inhibition [7] 1.82%

Cn1c(Cn2c(=O)sc3ccccc32)nnc1SCC(N)=O
inactive: growth inhibition [1] -17.4% | growth inhibition [2] -3.94% | viability increase [3] 0.08% | viability [4] 110% | viability [5] 88% | inhibition [6] 1.82% | RAM network inhibition [7] 3.26%

COc1ccc(C2CC(=O)N3CN(c4ccccc4F)CSC3=C2C#N)cc1OC (configuration not stated)
inactive: growth inhibition [1] 7.21% | growth inhibition [2] 19.4% | viability increase [3] -1.47% | viability [4] 107% | viability [5] 95.5% | inhibition [6] 1.22% | RAM network inhibition [7] 1.24%

COCC(C)N=Cc1c(O)[nH]c2ccccc12 (configuration not stated)
inactive: growth inhibition [1] 0.585% | growth inhibition [2] 1.21% | viability increase [3] -2.38% | viability [4] 92.1% | viability [5] 97.5% | inhibition [6] 0.82% | RAM network inhibition [7] -1.18%

COc1ccc(-n2c(Cc3cccn3C)nnc2SCC(=O)N2CCC(C)CC2)cc1
inactive: growth inhibition [1] 4.99% | growth inhibition [2] 18.8% | viability increase [3] -0.89% | viability [4] 94% | viability [5] 94.5% | inhibition [6] 1.42% | RAM network inhibition [7] 2.73%

O=C(c1ccc(CS(=O)(=O)c2ccc(Br)cc2)o1)N1CCCCCC1
inactive: growth inhibition [1] -9.29% | growth inhibition [2] -18.8% | viability increase [3] -2.25% | viability [4] 87.9% | viability [5] 92.2% | inhibition [6] 0.185% | RAM network inhibition [7] 9.94%

O=C(Nc1ccc2c(c1)OCO2)c1cc(C2CC2)on1
inactive: growth inhibition [1] -12.5% | growth inhibition [2] -18% | viability increase [3] -3.41% | viability [4] 84.9% | viability [5] 88.8% | inhibition [6] 1% | RAM network inhibition [7] 3.09%

COc1cc(O)c(NC(C)=O)c2nonc12
inactive: growth inhibition [1] -5.37% | growth inhibition [2] 5.21% | viability increase [3] 0% | viability [4] 101% | viability [5] 107% | inhibition [6] -0.845% | RAM network inhibition [7] -1.46%

Cc1ccc(-c2nn(C)c(=O)c3ccccc23)cc1S(=O)(=O)N1CCCC1
inactive: growth inhibition [1] -1.23% | growth inhibition [2] -6.2% | viability increase [3] -5.14% | viability [4] 49.8% | viability [5] 61% | inhibition [6] 0.01% | RAM network inhibition [7] 2.78%

COCCNc1cc(C)nc2c(-c3ccccc3OC)c(C)nn12
inactive: growth inhibition [1] -1.17% | growth inhibition [2] 4.02% | viability increase [3] -2.38% | viability [4] 97.2% | viability [5] 94.2% | inhibition [6] 1.74% | RAM network inhibition [7] 0.56%

C=CCOc1cccc(C2C(C(=O)c3ccco3)=C(O)C(=O)N2CCN2CCOCC2)c1 (configuration not stated)
inactive: growth inhibition [1] -9.71% | growth inhibition [2] -10.5% | viability increase [3] -2.85% | viability [4] 94.1% | viability [5] 93.2% | inhibition [6] 0.795% | RAM network inhibition [7] -0.11%

CC(=O)c1cccc(NC(=O)Cn2cc3c(n2)CCCC3)c1
inactive: growth inhibition [1] -3.74% | growth inhibition [2] -0.095% | viability increase [3] -3.04% | viability [4] 97.5% | viability [5] 96.7% | inhibition [6] 0.1% | RAM network inhibition [7] 2.14%

Cc1cc(C)n(/N=C/c2cccc(O)c2)c(=O)c1C(N)=O
inactive: growth inhibition [1] -22.8% | growth inhibition [2] -22.5% | viability increase [3] 1.95% | viability [4] 99.7% | viability [5] 100% | inhibition [6] 0.485% | RAM network inhibition [7] 4.4%

O=S(=O)(c1cccc(-n2cnnn2)c1)N1CCOCC1
inactive: growth inhibition [1] -5.21% | growth inhibition [2] -3.17% | viability increase [3] -1.69% | viability [4] 94.3% | viability [5] 93% | inhibition [6] 1.6% | RAM network inhibition [7] 2.96%
